# Rows were chosen to be rich in hits. Some 2.4% of all compounds tested hit in one or more screens of this group.
# MOR-DOR inv ag: inverse agonists of MOR-DOR heterodimerization, primary screen, cell-based, luminescence. cell-based MOR-DOR heterodimer luminescence, inverse agonism. AID 504357, 2011. inhibition, % at 9.3 µM. 340,000 tested, 0.21% active; in the data active = inhibition above about 22%, passing the limit was not always enough;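 note: 0% = cells with DMSO and 100% = wells without cells with DMSO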
# MC4R ag barr: MC4R agonists recruiting beta-arrestin, primary screen, cell-based, luminescence, agonist arm of biased-ligand search | U2OS MC4R beta-arrestin complementation; percent of melanotan II response, DMSO zero | 360,000 tested, 0.98% active | activation, % at 8.9 µM | Melanocortin receptor 4 (Homo sapiens), P32245;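 active = activation above a per-plate cutoff, the mean activation of sample wells on that plate plus 3 SD, cut at about 8% in these data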
# Target sequence (P32245 whole entry, looked up): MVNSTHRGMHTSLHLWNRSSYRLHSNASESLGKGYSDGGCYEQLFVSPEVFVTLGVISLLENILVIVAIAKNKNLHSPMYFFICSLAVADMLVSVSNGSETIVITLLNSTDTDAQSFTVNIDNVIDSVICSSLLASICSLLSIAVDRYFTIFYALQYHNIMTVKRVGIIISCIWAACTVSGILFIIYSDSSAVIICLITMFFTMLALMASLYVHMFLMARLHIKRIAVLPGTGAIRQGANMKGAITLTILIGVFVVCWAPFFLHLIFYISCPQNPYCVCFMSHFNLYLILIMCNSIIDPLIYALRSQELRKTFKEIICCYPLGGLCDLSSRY
# HTR5A ag ctr: HTR5A agonists in luminescence cell assay, primary screen, counter-screen for OPRM1-OPRD1 heterodimer agonist project, full-deck HTS; 5-hydroxytryptamine receptor 5A (Homo sapiens), P47898; cell-based; activation, % at 9.3 µM; 340,000 tested, 0.61% active; in the data active = activation mostly above about 9.5%, no sharp cut-off; inactive = mostly below about 7.6%;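 note: 0% = cells with vehicle only and 100% = reference agonist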
# OPRM1-OPRD1 ag: agonists of OPRM1-OPRD1 heterodimerization, primary screen, cell-based, luminescence; Mu-type opioid receptor (Homo sapiens) + Delta-type opioid receptor (Homo sapiens), …; cells; activation, % at 9.3 µM; 340,000 tested, 0.3% active; AID 504326, 2011; in the data active = activation above about 18%;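 note: 0% = vehicle-treated cells and 100% = reference agonist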
# HTR5A inv ctr: HTR5A inverse agonists in luminescence cell assay, primary screen, counter-screen for OPRM1-OPRD1 heterodimer inverse agonist project, full-deck HTS | 340,000 tested, 0.083% active | HTR5A cell line, inverse agonism | AID 504634, 2011 | 5-hydroxytryptamine receptor 5A (Homo sapiens), P47898 | inhibition, % at 9.3 µM; in the data active = inhibition mostly above about 23%, no sharp cut-off; inactive = mostly below about 18%;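 note: 0% = cells with DMSO and 100% = no-cell wells with DMSO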
# MC4R antagonist: MC4R antagonists of cAMP signaling, primary screen, cell-based, TR-FRET, antagonist arm of biased-ligand search; inhibition, % at 6.5 µM; AID 540295, 2011; Melanocortin receptor 4 (Homo sapiens), P32245; MC4R-expressing cells, MTII-stimulated cAMP, LANCE TR-FRET; 360,000 tested, 0.48% active;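 active = inhibition above its plate's cutoff, the mean of tested wells on that plate plus 3 SD, cut at about 29% in these data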;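 note: 0% = Melanotan II alone and 100% = Melanotan II plus saturating MCL0020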
#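 System: U2OS-MC4R stable cell line; Technique: Eu-cAMP/anti-cAMP TR-FRET, emission 671 nm; Repeats: single well per compound; Also added: Melanotan II; Dosing: one concentration, 6.5 µM nominal; Schedule: 30-min compound, 1-h challenge, 1-h detection, room temperature.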
# * = called active by the depositor; / = no result shown.
SMILES,MOR-DOR inv ag,MC4R ag barr,HTR5A ag ctr,OPRM1-OPRD1 ag,HTR5A inv ctr,MC4R antagonist
CC(=O)Nc1ccc(S(=O)(=O)NC2(C(F)(F)F)NC(=O)N(C3CCCCC3)C2=O)cc1 (stereo not drawn),-1.6,-1.6,10.4*,0.3,11.8,9.0
CCCN(CCC)S(=O)(=O)c1ccc(C(=O)Nc2nc(-c3ccccc3)c(C(=O)OCC)s2)cc1,2.7,-1.9,-2.0,-0.4,0.0,5.7
Cc1cc(NC(=O)CCCSc2nc(-c3ccco3)cc(C(F)(F)F)n2)no1,-12.9,1.1,4.0,2.8,-10.9,8.0
O=C(N/N=C/c1sc(=O)n(Cc2ccc(Br)cc2)c1Cl)c1ccco1,-133.5,26.1*,26.4*,26.9*,-86.8,-0.1
O=C(COC(=O)CCN1C(=O)c2ccccc2C1=O)Nc1ccccc1[N+](=O)[O-],7.2,-0.1,10.6*,-1.4,-38.3,3.5
O=C(Nc1ccccc1Cl)C1C(c2ccccc2)C1(Cl)Cl (stereo not drawn),-24.5,4.2,-0.5,5.0,1.9,3.9
Cc1ccc(CNC(=O)COC(=O)c2ccc(S(=O)(=O)N3CCOCC3)cc2)cc1,13.6,-1.2,0.5,-2.7,-1.8,5.4
Cn1cnc(S(=O)(=O)N2CCCCC2c2cc(C(=O)Nc3ccccc3Cl)no2)c1 (stereo not drawn),/,-0.1,/,/,/,13.6
CC(=O)Nc1ccc(-n2c(C)nc(=O)c(-c3ccccc3)c2C)cc1,9.7,-2.2,10.4*,-1.8,-3.7,-2.2
CCCn1c(=S)[nH]c2cc(C(=O)NCc3ccccc3OC)ccc2c1=O,/,6.0,/,/,/,14.7
CC(C)c1nnc(NC(=O)c2ccc3c(c2)OCO3)s1,1.4,-3.6,-2.9,-0.3,-30.3,6.0
O=C(COC(=O)C1=COCCO1)NCc1ccc(Cl)cc1,7.0,-0.2,12.5*,-1.4,-35.8,17.0
COC(=O)c1ccsc1NC(=O)CN1CCN(Cc2ccc3c(c2)OCO3)CC1,-7.5,0.2,1.4,1.4,-7.9,1.4
CC(=O)Nc1ccc(S(=O)(=O)Nc2ccccc2C(=O)NCc2cccnc2)cc1,-9.6,-1.8,3.3,1.2,-9.8,6.7
CCOc1ccc2nc(NC(=O)CN3C(=O)C4CCCCC4C3=O)sc2c1 (stereo not drawn),4.7,-0.9,2.6,-0.7,-7.7,0.5
CC(C)CCn1cnc2c([nH]c3cccc(Cl)c32)c1=O,-41.4,9.4*,-1.6,7.1,4.7,-4.0
CN(C)S(=O)(=O)c1ccc(C(=O)N2CCN=C2SCc2ccccc2)cc1,0.0,2.0,12.6*,0.0,-31.2,6.0
Cc1ccc(C(=O)CC(Nc2ccc(F)cc2)c2ccccc2)cc1 (stereo not drawn),-30.0,8.9*,-2.1,5.7,9.5,1.5
CC(C)(C)c1cc(C(=O)NN)n(Cc2ccc(F)cc2)n1,-14.9,1.5,-2.4,3.0,-5.3,10.8
CNC(=S)N(Cc1cc2cc(OC)c(OC)cc2[nH]c1=O)C1CCCC1,5.4,-3.4,13.1*,-1.0,21.4,21.4
COc1ccc(Cc2nnc(SCc3c(C)noc3C)n2C2CCCCC2)cc1OC,-6.2,1.1,12.0*,1.0,-59.0,-3.6
COCCNC(=O)C1CCC(CNS(=O)(=O)c2ccc3c(c2)CC(C)N3C(=O)C2CC2)CC1 (stereo not drawn),16.8,-0.3,12.4*,-3.2,16.7,5.8
CN(C)c1ccc(/C=N/NC(=O)c2nnn(-c3nonc3N)c2CN(C)c2ccccc2)cc1,-26.6,8.5*,0.5,5.0,-1.9,11.3
O=C(C#Cc1ccccc1)Nc1ccc(F)cc1,15.3,-0.8,9.0*,-3.2,-30.5,-3.0
Cn1c(-c2c(N)n(CCCc3ccccc3)c3nc4ccccc4nc23)nc2ccccc21,-313.2,0.2,0.6,57.9*,2.9,1.5

# Screens as filed in PubChem.
